Square brackets hold non-standard residues; d marks the D form. Peptide text beside a SMILES is read from it. * marks the point of attachment. ξ: configuration not given here. Fmoc = O=C(OCC1c2ccccc2-c2ccccc21)*; ξV = CC(C)C(N)C(=O)O
Columns and labels:
[1] = Binding constant at vancomycin was measured using affinity capillary electrophoresis-MS.
Summary of the method: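 Mixture of Fmoc-DXYA (all-D) peptides plus Fmoc-G EOF marker injected together hydrodynamically (10 cm, 10 s) into an uncoated 50 cm capillary. Running buffer was 20 mM Tris-acetate pH 8.1 with 0–100 μM vancomycin, run at 400–500 V/cm. On-line ESI triple-quadrupole MS detected free peptide ions. Kd came from marker-corrected mobility shifts by Scatchard analysis.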

[2] = Binding constant at vancomycin was measured using affinity capillary electrophoresis-UV.
Summary of the method: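 Receptor-in-buffer mobility-shift ACE with UV detection was used, running individual ligands. Capillary was 30 cm effective length, 37 cm total length, at 20 kV. Kd was obtained by Scatchard analysis of mobility versus vancomycin concentration.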

Row | SMILES | Kd [1] [µM] | Kd [2] [µM]
1 | C[C@H](NC(=O)[C@H](Cc1ccc(O)cc1)NC(=O)[C@H](Cc1ccccc1)NC(=O)[C@H](CC(=O)O)NC(=O)OCC1c2ccccc2-c2ccccc21)C(=O)O (Fmoc-DFYA-OH) | 8.9 | 9.6
2 | C[C@H](NC(=O)[C@H](Cc1ccc(O)cc1)NC(=O)[C@@H](NC(=O)[C@H](CC(=O)O)NC(=O)OCC1c2ccccc2-c2ccccc21)[C@H](C)O)C(=O)O | 24 | 21
3 | C[C@H](NC(=O)[C@H](Cc1ccc(O)cc1)NC(=O)[C@H](CO)NC(=O)[C@H](CC(=O)O)NC(=O)OCC1c2ccccc2-c2ccccc21)C(=O)O (Fmoc-DSYA-OH) | 14 | 13
4 | C[C@H](NC(=O)[C@H](Cc1ccc(O)cc1)NC(=O)[C@H](Cc1c[nH]c2ccccc12)NC(=O)[C@H](CC(=O)O)NC(=O)OCC1c2ccccc2-c2ccccc21)C(=O)O (Fmoc-DWYA-OH) | 12 | 14
5 | CSCC[C@H](NC(=O)[C@H](CC(=O)O)NC(=O)OCC1c2ccccc2-c2ccccc21)C(=O)N[C@@H](Cc1ccc(O)cc1)C(=O)N[C@@H](C)C(=O)O (Fmoc-DMYA-OH) | 7.6 | 7.1
6 | C[C@H](NC(=O)[C@H](Cc1ccc(O)cc1)NC(=O)[C@H](CC(N)=O)NC(=O)[C@H](CC(=O)O)NC(=O)OCC1c2ccccc2-c2ccccc21)C(=O)O (Fmoc-DNYA-OH) | 12 | 11
7 | C[C@H](NC(=O)[C@H](Cc1ccc(O)cc1)NC(=O)[C@H](Cc1ccc(O)cc1)NC(=O)[C@H](CC(=O)O)NC(=O)OCC1c2ccccc2-c2ccccc21)C(=O)O (Fmoc-DYYA-OH) | 7.4 | 6.8
8 | C[C@H](NC(=O)[C@H](Cc1ccc(O)cc1)NC(=O)[C@H](CCC(N)=O)NC(=O)[C@H](CC(=O)O)NC(=O)OCC1c2ccccc2-c2ccccc21)C(=O)O (Fmoc-DQYA-OH) | 15 | 14
9 | C[C@H](NC(=O)[C@H](Cc1ccc(O)cc1)NC(=O)[C@H](CCCN=C(N)N)NC(=O)[C@H](CC(=O)O)NC(=O)OCC1c2ccccc2-c2ccccc21)C(=O)O (Fmoc-DRYA-OH) | 11 | 13
10 | CC(C)C(NC(=O)[C@H](CC(=O)O)NC(=O)OCC1c2ccccc2-c2ccccc21)C(=O)N[C@@H](Cc1ccc(O)cc1)C(=O)N[C@@H](C)C(=O)O (stereo partly drawn) (Fmoc-D[ξV]YA-OH) | 10 | 12
11 | C[C@H](NC(=O)[C@H](Cc1ccc(O)cc1)NC(=O)[C@@H]1CCCN1C(=O)[C@H](CC(=O)O)NC(=O)OCC1c2ccccc2-c2ccccc21)C(=O)O (Fmoc-DPYA-OH) | 16 | 14
12 | C[C@H](NC(=O)[C@H](Cc1ccc(O)cc1)NC(=O)[C@H](C)NC(=O)[C@H](CC(=O)O)NC(=O)OCC1c2ccccc2-c2ccccc21)C(=O)O (Fmoc-DAYA-OH) | 8.2 | 7.2
13 | CC[C@@H](C)[C@H](NC(=O)[C@H](CC(=O)O)NC(=O)OCC1c2ccccc2-c2ccccc21)C(=O)N[C@@H](Cc1ccc(O)cc1)C(=O)N[C@@H](C)C(=O)O | 21 | 19
14 | C[C@H](NC(=O)[C@H](Cc1ccc(O)cc1)NC(=O)CNC(=O)[C@H](CC(=O)O)NC(=O)OCC1c2ccccc2-c2ccccc21)C(=O)O (Fmoc-DGYA-OH) | 21 | 18
15 | C[C@H](NC(=O)[C@H](Cc1ccc(O)cc1)NC(=O)[C@H](Cc1c[nH]cn1)NC(=O)[C@H](CC(=O)O)NC(=O)OCC1c2ccccc2-c2ccccc21)C(=O)O (Fmoc-DHYA-OH) | 8.2 | 7.1
16 | C[C@H](NC(=O)[C@H](Cc1ccc(O)cc1)NC(=O)[C@H](CCCCN)NC(=O)[C@H](CC(=O)O)NC(=O)OCC1c2ccccc2-c2ccccc21)C(=O)O (Fmoc-DKYA-OH) | 12 | 13
17 | C[C@H](NC(=O)[C@H](Cc1ccc(O)cc1)NC(=O)[C@H](CCC(=O)O)NC(=O)[C@H](CC(=O)O)NC(=O)OCC1c2ccccc2-c2ccccc21)C(=O)O (Fmoc-DEYA-OH) | 8.5 | 10
18 | CC(C)C[C@H](NC(=O)[C@H](CC(=O)O)NC(=O)OCC1c2ccccc2-c2ccccc21)C(=O)N[C@@H](Cc1ccc(O)cc1)C(=O)N[C@@H](C)C(=O)O (Fmoc-DLYA-OH) | 5.1 | 5.6
19 | C[C@H](NC(=O)[C@H](Cc1ccc(O)cc1)NC(=O)[C@H](CC(=O)O)NC(=O)[C@H](CC(=O)O)NC(=O)OCC1c2ccccc2-c2ccccc21)C(=O)O (Fmoc-DDYA-OH) | 6.6 | 7.2

— ChEMBL document CHEMBL1131322, “Simultaneous measurement of nineteen binding constants of peptides to vancomycin using affinity capillary electrophoresis-mass spectrometry” (J Med Chem, 1998)
